Assay results published in PubChem BioAssay.
The source made the active and inactive calls.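 Rule for the calls, unless noted: active = compounds giving at least 50% inhibition in the cell-based MKP-3 phosphatase rescue imaging test; inactive = the rest.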

What was measured:
[1] = inhibitors of TNFa-induced NFkB p65 translocation, primary screen, imaging, HUVEC, MLSMR starter and 10KST1 sets (AID 438;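 active = inhibition above 20% together with a positive visual image hit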;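 note: compound added about 3h40 before a 20 min TNFalpha stimulation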;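 for inhibition: signal is the nuclear over cytoplasmic p65 intensity ratio per well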); conditions: HUVEC TNFa-induced p65 nuclear translocation; cell count: measured here: nuclei count (cytotoxicity indicator), at 2.08 µM; inhibition: at 2 µM, stronger effect = higher value, 0% TNFa-plus-vehicle, 100% no-TNFa wells
[2] = inhibitors of E-selectin induction by TNFa, primary screen, imaging, HUVEC, immunofluorescence, MLSMR starter and 10KST1 sets (AID 487;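 active = visually confirmed hit in the image check and inhibition above 20%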;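 for inhibition: signal is fraction of cell area covered by stained E-selectin grains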;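 for nuclei count: 100% = median nuclei count of all wells on the same plate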); conditions: HUVEC TNFalpha-induced E-selectin immunofluorescence imaging, at 2 µM; inhibition: stronger effect = higher value; nuclei count: measured here: cell number, toxicity
[3] = DUSP6 inhibitors restoring Erk phosphorylation by chemical complementation, primary imaging in DUSP6-transfected HeLa (AID 609); conditions: HeLa MKP-3 transfected, phospho-Erk imaging KS statistic, at 10 µM, cells stimulated with TPA for 15 min;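 for inhibition: phospho-Erk level distribution per well compared with pooled transfected vehicle control wells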
[4] = target: Dual specificity protein phosphatase 6 (Homo sapiens) (UniProt Q16828); assay: as above; conditions: HeLa MKP-3 transfected, phospho-Erk imaging KS statistic; at 10 µM; stronger effect = higher value; cells stimulated with TPA for 15 min
Sequence of Dual specificity protein phosphatase 6 (Homo sapiens) (Q16828 whole entry, looked up): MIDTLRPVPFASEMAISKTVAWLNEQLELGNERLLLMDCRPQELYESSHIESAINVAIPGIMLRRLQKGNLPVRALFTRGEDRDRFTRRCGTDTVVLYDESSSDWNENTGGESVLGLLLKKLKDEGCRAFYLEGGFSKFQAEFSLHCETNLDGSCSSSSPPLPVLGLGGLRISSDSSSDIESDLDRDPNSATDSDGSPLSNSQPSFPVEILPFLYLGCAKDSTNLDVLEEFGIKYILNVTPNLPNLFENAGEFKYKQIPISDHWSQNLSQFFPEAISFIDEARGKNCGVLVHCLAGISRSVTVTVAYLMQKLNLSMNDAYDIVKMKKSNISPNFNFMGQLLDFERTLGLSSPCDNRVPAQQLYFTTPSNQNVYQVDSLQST

[5] = target: Voltage-gated potassium channel subunit beta-2 (Rattus norvegicus) (UniProt P62483); assay: KvBeta enzyme negative modulators, primary screen, biochemical, NADPH fluorescence (AID 622;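 active = fluorescence slope higher than the sample average by over 3 SD, cut at about -0.22 in these data, passing the limit was not always enough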;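 note: slope of raw intensity against log time taken from 70 to 1610 s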); conditions: recombinant KvBeta, 4-cyanobenzaldehyde reduction, at 10 µM, stronger effect = higher value
Sequence of Voltage-gated potassium channel subunit beta-2 (Rattus norvegicus) (P62483 whole entry, looked up): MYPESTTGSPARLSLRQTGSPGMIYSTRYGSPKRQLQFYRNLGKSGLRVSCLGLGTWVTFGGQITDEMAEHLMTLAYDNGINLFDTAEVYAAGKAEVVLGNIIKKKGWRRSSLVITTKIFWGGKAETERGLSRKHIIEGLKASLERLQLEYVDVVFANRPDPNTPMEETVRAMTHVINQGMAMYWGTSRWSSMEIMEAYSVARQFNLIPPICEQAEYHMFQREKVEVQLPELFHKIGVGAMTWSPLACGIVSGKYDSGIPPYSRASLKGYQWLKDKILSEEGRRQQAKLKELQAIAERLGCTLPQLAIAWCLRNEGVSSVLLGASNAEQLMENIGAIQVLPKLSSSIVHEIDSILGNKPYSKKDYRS

[6] = target: Voltage-gated potassium channel subunit beta-2 (Rattus norvegicus) (UniProt P62483); assay: KvBeta positive modulators, primary screen, biochemical, NADPH fluorescence (AID 623;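 active = NADPH fluorescence slope more negative than the mean of all samples by about 3 SD, 99.7% confidence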;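 note: fluorescence intensity change per second fitted from 20 to 320 s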); conditions: Recombinant KvBeta, NADPH fluorescence decrease slope, 10 min; at 10 µM; stronger effect = lower value
[7] = target: Muscarinic acetylcholine receptor M4 (Homo sapiens) (UniProt P08173); assay: compounds altering M4/GIRK thallium flux, either direction, primary screen, M4 allosteric agonist project, cell-based, HEK293 M4/GIRK, BTC-AM (AID 625;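 active = fluorescence slope after compound addition differing from the mean of all tested samples at 99.7% confidence, mostly higher but some lower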;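 note: thallium influx through GIRK channels coupled to M4 in HEK293 cells with BTC-AM dye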); conditions: at 10 µM, actives lie on both sides
Sequence of Muscarinic acetylcholine receptor M4 (Homo sapiens) (P08173 whole entry, looked up): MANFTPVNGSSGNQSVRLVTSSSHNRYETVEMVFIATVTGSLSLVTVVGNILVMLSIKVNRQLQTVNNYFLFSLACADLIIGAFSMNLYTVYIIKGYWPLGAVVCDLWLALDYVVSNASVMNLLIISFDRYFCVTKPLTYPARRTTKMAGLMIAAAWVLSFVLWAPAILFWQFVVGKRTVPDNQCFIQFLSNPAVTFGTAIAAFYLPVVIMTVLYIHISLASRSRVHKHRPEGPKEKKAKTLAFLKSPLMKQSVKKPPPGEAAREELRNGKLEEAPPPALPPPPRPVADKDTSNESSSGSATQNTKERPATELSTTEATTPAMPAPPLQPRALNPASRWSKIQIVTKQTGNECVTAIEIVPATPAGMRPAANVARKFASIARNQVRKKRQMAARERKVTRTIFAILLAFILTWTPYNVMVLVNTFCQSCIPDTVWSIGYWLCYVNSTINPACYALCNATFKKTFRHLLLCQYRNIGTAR
Summary of the method: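 Material: M4/GIRK1/GIRK2 stable HEK293 cell line. Medium: pH 7.3 thallium assay buffer. Dosing: single compound concentration, 10 µM final. Schedule: 1 h dye loading, 2 min kinetic read. Measured by: kinetic fluorescence with BTC-AM dye. Read-out: post-addition slope, 15–24 s, of baseline-normalized fluorescence. Benchmarks: carbachol and DMSO controls.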

[8] = inhibitors of larval lipid processing in zebrafish, primary screen, whole organism, PED6 fluorescence, gall bladder and intestine (AID 686;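 active = a full or partial loss of lipid-probe fluorescence in the fish gall bladder, intestine or both, judged by eye; inactive = no fluorescence loss, or compound toxic to the fish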;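 note: larvae 5 to 7 days old with five fish per well; signal comes from phospholipase A2 cleavage of quenched PED6 carried via bile; overnight exposure to compound and PED6 before scoring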); conditions: Zebrafish larvae PED6 lipid processing, fluorescence scoring; screened at 20 µM (by protocol)
Summary of the method: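 System: live zebrafish larvae aged 5-7 days, whole organism; measure: graded gall bladder and intestinal fluorescence inhibition per well; incubation: overnight exposure; reagent: ingested quenched lipid PED6 at 100 nM; signal: By-eye fluorescence microscopy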

[9] = inhibitors of Chlamydomonas gravitaxis, primary screen, whole organism, Chlamydomonas reinhardtii, WT vs cilia-less mutant, absorbance, 96-well (AID 463189;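 active = inhibition at or above 50% relative to wild type and mutant plate controls; inactive = inhibition below 50%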;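 note: 0% = wild type cc124 cells in DMSO and 100% = ciliumless bld1 mutant cells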); conditions: OD600 absorbance, 2 days, at 10 µM, stronger effect = higher value
[10] = measured here: cell density z-score
[11] = measured here: nuclear c-Myc green intensity z-score
[12] = measured here: nuclear pErk red intensity z-score, stronger effect = higher value

SMILES	cell count [1]	inhibition [1]	inhibition [2]	nuclei count [2] [%]	z-score [3, 10]	z-score [3, 11]	z-score [3, 12]	inhibition [4]	fluorescence slope [5]	NADPH fluorescence slope [6]	fluorescence slope [7]	outcome [8]	inhibition [9]
C=CCN=C(NC#N)SCCc1ccccc1	587	-16.1% (inactive)	49.5% (inactive)	161	-0.943	1.91	-0.167	-5.62% (inactive)	-0.498 (inactive)	-6.6e-05 (inactive)	0.00676 (inactive)	inactive	-0.302% (inactive)
Cc1ccccc1-n1c(=O)/c(=C\c2ccco2)s/c1=C(/C#N)C(=O)Nc1ccccc1	677	-5.8% (inactive)	-17.2% (inactive)	151	0.299	-0.624	-0.976	9.37% (inactive)	-0.475 (inactive)	-4.4e-05 (inactive)	0.00343 (inactive)	inactive	-0.051% (inactive)
COC(=O)COc1ccc(Oc2nc(SC)nc(N(C)C)n2)nn1	345	-16.3% (inactive)	-54.5% (inactive)	109	-0.468	-0.441	-0.861	-3.95% (inactive)	-0.461 (inactive)	-8.1e-05 (inactive)	0.00594 (inactive)	inactive	-8.33% (inactive)
COc1ccc2[nH]cc(C(=O)CN(C)CCc3ccc(OC)c(OC)c3)c2c1	516	-15.4% (inactive)	-59.5% (inactive)	137	0.922	-0.876	1.1	-14.6% (inactive)	-0.476 (inactive)	-7.3e-05 (inactive)	0.00394 (inactive)	inactive	-1.18% (inactive)
COc1cccc(Cn2c(NCc3ccco3)nc3c2c(=O)n(C)c(=O)n3C)c1	704	-6.1% (inactive)	-198% (inactive)	180	0.733	0.0104	0.0373	27.8% (inactive)	-0.476 (inactive)	-0.000112 (inactive)	0.00767 (inactive)	inactive	0.377% (inactive)
CC1(C)Cc2c(c(N3CCCCC3)[nH]c(=S)c2C#N)CS1	574	-7.8% (inactive)	-103% (inactive)	151	-0.509	-1.94	0.0392	-10.6% (inactive)	-0.479 (inactive)	-0.000148 (inactive)	0.00629 (inactive)	inactive	12.9% (inactive)
COCc1[nH]nc2c1C(c1sccc1C)C(C#N)=C(N)O2 (stereo not drawn)	569	-7.1% (inactive)	-22.2% (inactive)	170	1.09	-0.767	0.181	8.31% (inactive)	-0.488 (inactive)	-2.8e-05 (inactive)	0.00573 (inactive)	inactive	0.653% (inactive)
Cc1cc(=O)oc(C)c1C(=O)Nc1ccc2nsnc2c1	517	-2% (inactive)	3.2% (inactive)	164	0.355	0.546	0.697	5.95% (inactive)	-0.278 (inactive)	-2.8e-05 (inactive)	0.00564 (inactive)	inactive	-6.75% (inactive)
COc1cc2nc(-c3ccccc3)nc(N3CCCC3)c2cc1OC	397	-11.2% (inactive)	-164% (inactive)	154	0.13	-0.48	0.0689	1.42% (inactive)	-0.433 (inactive)	-0.000105 (inactive)	0.00381 (inactive)	inactive	17.6% (inactive)
Cn1c(=O)c2c(nc(Br)n2CCSc2nc3ccccc3o2)n(C)c1=O	608	-8.8% (inactive)	32.7% (inactive)	175	-0.0761	0.135	-1.22	17.4% (inactive)	-0.346 (inactive)	-7e-06 (inactive)	0.00576 (inactive)	inactive	45.2% (inactive)
COc1ccc(CSc2nnc3n(C)c(=O)c4c5c(sc4n23)CCCC5)cc1	563	-1.3% (inactive)	-140% (inactive)	184	0.888	-0.948	-1.27	17.8% (inactive)	-0.41 (inactive)	-1.6e-05 (inactive)	0.00522 (inactive)	inactive	1.97% (inactive)
CCCSc1nnc2n(Cc3ccccc3)c(=O)c3c4c(sc3n12)CCC4	405	-0.7% (inactive)	-31.5% (inactive)	170	0.317	-0.563	1.11	-4.59% (inactive)	-0.453 (inactive)	-0.000111 (inactive)	0.00548 (inactive)	inactive	9.79% (inactive)
Cc1ccc(NC(=O)CSc2nnc(-c3ccco3)c(-c3ccco3)n2)cc1	389	-7.7% (inactive)	-155% (inactive)	183	-0.429	-0.71	1.45	-0.608% (inactive)	-0.453 (inactive)	-0.000112 (inactive)	0.00329 (inactive)	inactive	11.9% (inactive)
O=C(NCCN1CCOCC1)c1ccc(=O)oc1	515	-7.5% (inactive)	70.5% (active)	102	0.12	1.12	0.0878	4.37% (inactive)	-0.481 (inactive)	-8.3e-05 (inactive)	0.0085 (inactive)	inactive	-15.9% (inactive)
CC(=O)C1=C(O)C(=O)N(c2ccc(Br)cn2)C1c1ccccc1F (stereo not drawn)	545	-2.5% (inactive)	-45.7% (inactive)	131	1.35	-1.7	-1.31	3.97% (inactive)	-0.454 (inactive)	-3.5e-05 (inactive)	0.00688 (inactive)	inactive	1.29% (inactive)
CCOC(=O)c1[nH]c2ccc(C)cc2c1N=CN(CC)CC	681	-16.8% (inactive)	-97.9% (inactive)	174	-1.2	1.5	0.686	3.97% (inactive)	-0.474 (inactive)	-7.5e-05 (inactive)	0.00485 (inactive)	inactive	-5% (inactive)
CS(=O)(=O)c1ccc2nc(NC(NC(=O)c3ccco3)(C(F)(F)F)C(F)(F)F)sc2c1	376	-6.2% (inactive)	9.6% (inactive)	162	-0.876	1.31	0.831	3.42% (inactive)	-0.451 (inactive)	-8.9e-05 (inactive)	0.00497 (inactive)	inactive	2.54% (inactive)
COc1ccc(/C(O)=C2/C(=O)C(=O)N(CCCN(C)C)C2c2ccccc2)cc1Cl (stereo not drawn)	690	-2% (inactive)	-71.3% (inactive)	159	0.886	-1.15	1.23	4.25% (inactive)	-0.452 (inactive)	-6.6e-05 (inactive)	0.00499 (inactive)	inactive	20.4% (inactive)
Cc1ccc(CNC(=O)c2cc3c(=O)n4ccccc4nc3n(CC3CCCO3)c2=N)cc1 (stereo not drawn)	542	-11.9% (inactive)	-40.3% (inactive)	93.4	-0.636	0.681	-1.25	2.71% (inactive)	-0.331 (inactive)	-2.1e-05 (inactive)	-0.000734 (active)	inactive	32.5% (inactive)
CC(C)Cc1[nH]c(=O)c(C#N)c2c1COC(C)(C)C2	568	-11.1% (inactive)	-69.9% (inactive)	141	0.028	-0.951	-0.389	-13.3% (inactive)	-0.43 (inactive)	-5.3e-05 (inactive)	0.00369 (inactive)	inactive	23.1% (inactive)
N#CC1=C(N)OC2=C(C(=O)CCC2)[C@]12C(=O)N(CC(N)=O)c1ccccc12	485	-9.7% (inactive)	-41.1% (inactive)	130	-0.751	0.747	-0.43	-7.28% (inactive)	-0.431 (inactive)	-3e-05 (inactive)	0.00487 (inactive)	inactive	-0.197% (inactive)
